Laboratory results as given in ChEMBL document CHEMBL1138525 (J Med Chem, 2009).
Blank lines part the entries; values can stand above or below the molecule they belong to. Active and inactive are the calls of the source. The calls are words filed in the database; no cut-off is given here.

Columns and labels:
P2Y purinoceptor 2 [1] = molecular target: P2Y purinoceptor 2 (Homo sapiens, UniProt P41231, C278S); assay: Antagonist activity at N-terminal HA epitope-tagged human P2Y2 receptor C278S mutant expressed in human 1321N1 cells assessed as inhibition of UTP-induced calcium mobilization; format: functional, cell-based
Summary of the method: (§1)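 1321N1 cells expressing wild-type or mutant receptor were dye-loaded with Oregon Green BAPTA-1/AM in Krebs-HEPES pH 7.4. Antagonist was preincubated for 20 min at 28 °C in the dark. Cells were then stimulated with UTP at a concentration giving 80-90% of maximal response. Calcium fluorescence read at 520 nm (excitation 485 nm).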

P2Y purinoceptor 2 [2] = molecular target: P2Y purinoceptor 2 (Homo sapiens, UniProt P41231, Y118A); assay: Antagonist activity at N-terminal HA epitope-tagged human P2Y2 receptor Y118A mutant expressed in human 1321N1 cells assessed as inhibition of UTP-induced calcium mobilization; format: functional, cell-based; summary of the method: as §1
[3] = test system: P2Y purinoceptor 2 (Homo sapiens), P41231 [UNDEFINED MUTATION]; assay: Ratio of IC50 for N-terminal HA epitope-tagged human P2Y2 receptor C278S mutant to IC50 for wild type 3 human P2Y2 receptor
P2Y purinoceptor 2 [4] = molecular target: P2Y purinoceptor 2 (Homo sapiens, UniProt P41231, Y114A); assay: Antagonist activity at N-terminal HA epitope-tagged human P2Y2 receptor Y114A mutant expressed in human 1321N1 cells assessed as inhibition of UTP-induced calcium mobilization; format: functional, cell-based; summary of the method: as §1
P2Y purinoceptor 2 [5] = molecular target: P2Y purinoceptor 2 (Homo sapiens, UniProt P41231, Y198A); assay: Antagonist activity at N-terminal HA epitope-tagged human P2Y2 receptor Y198A mutant expressed in human 1321N1 cells assessed as inhibition of UTP-induced calcium mobilization; format: functional, cell-based; summary of the method: as §1
P2Y purinoceptor 2 [6] = molecular target: T1, P2Y purinoceptor 2 (Homo sapiens, UniProt P41231); assay: Antagonist activity at N-terminal HA epitope-tagged wild type 3 human P2Y2 receptor expressed in human 1321N1 cells assessed as inhibition of UTP-induced calcium mobilization; format: functional, cell-based; summary of the method: as §1
P2Y purinoceptor 2 [7] = molecular target: T1, P2Y purinoceptor 2; assay: Antagonist activity at N-terminal HA epitope-tagged wild type 4 human P2Y2 receptor expressed in human 1321N1 cells assessed as inhibition of UTP-induced calcium mobilization; format: functional, cell-based
P2Y purinoceptor 2 [8] = molecular target: P2Y purinoceptor 2 (Homo sapiens, UniProt P41231, R177A/R180A); assay: Antagonist activity at N-terminal HA epitope-tagged human P2Y2 receptor R177A_R180A double mutant expressed in human 1321N1 cells assessed as inhibition of UTP-induced calcium mobilization; format: functional, cell-based; summary of the method: as §1
P2Y purinoceptor 2 [9] = molecular target: T1, P2Y purinoceptor 2; assay: Agonist activity at N-terminal HA epitope-tagged human P2Y2 receptor expressed in human 1321N1 cells assessed as increase in intracellular calcium level at 100 µM
[10] = test system: P2Y purinoceptor 2 (Homo sapiens), P41231 [Y118A]; assay: Agonist activity at N-terminal HA epitope-tagged human P2Y2 receptor Y118A mutant expressed in human 1321N1 cells assessed as increase in intracellular calcium level relative to carbachol; format: functional, cell-based
Summary of the method: (§2)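 Retrovirally transduced stable 1321N1 astrocytoma lines (wild-type lines of differing expression, or mutants) in suspension, loaded with Oregon Green BAPTA-1/AM for 1 h at room temperature. Cells were plated at 150000 per well in Krebs-HEPES pH 7.4 and held 20 min at 28 °C in the dark. Agonist was then injected, with fluorescence read at ex 485/em 520 nm for 60 × 0.4 s.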

[11] = test system: P2Y purinoceptor 2 (Homo sapiens), P41231 [S296A]; assay: Agonist activity at N-terminal HA epitope-tagged human P2Y2 receptor S296A mutant expressed in human 1321N1 cells assessed as increase in intracellular calcium level relative to carbachol; format: functional, cell-based; summary of the method: as §2
[12] = test system: P2Y purinoceptor 2 (Homo sapiens), P41231 [Y198A]; assay: Agonist activity at N-terminal HA epitope-tagged human P2Y2 receptor Y198A mutant expressed in human 1321N1 cells assessed as increase in intracellular calcium level relative to carbachol; format: functional, cell-based; summary of the method: as §2
[13] = test system: P2Y purinoceptor 2 (Homo sapiens), P41231 [R272A]; assay: Agonist activity at N-terminal HA epitope-tagged human P2Y2 receptor R272A mutant expressed in human 1321N1 cells assessed as increase in intracellular calcium level up to 300 uM relative to carbachol; format: functional, cell-based; summary of the method: as §2
[14] = test system: P2Y purinoceptor 2 (Homo sapiens), P41231 [R177A,R180A]; assay: Agonist activity at N-terminal HA epitope-tagged human P2Y2 receptor R177A_R180A double mutant expressed in human 1321N1 cells assessed as increase in intracellular calcium level relative to carbachol; format: functional, cell-based; summary of the method: as §2
P2Y purinoceptor 2 [15] = molecular target: T1, P2Y purinoceptor 2; assay: Agonist activity at N-terminal HA epitope-tagged wild type 3 human P2Y2 receptor expressed in human 1321N1 cells assessed as increase in intracellular calcium level relative to carbachol; format: functional, cell-based; summary of the method: as §2
[16] = test system: P2Y purinoceptor 2 (Homo sapiens), P41231 [C278S]; assay: Agonist activity at N-terminal HA epitope-tagged human P2Y2 receptor C278S mutant expressed in human 1321N1 cells assessed as increase in intracellular calcium level relative to carbachol; format: functional, cell-based; summary of the method: as §2
P2Y purinoceptor 2 [17] = molecular target: T1, P2Y purinoceptor 2; assay: Agonist activity at N-terminal HA epitope-tagged wild type 4 human P2Y2 receptor expressed in human 1321N1 cells assessed as increase in intracellular calcium level relative to carbachol; format: functional, cell-based; summary of the method: as §2
[18] = test system: P2Y purinoceptor 2 (Homo sapiens), P41231 [R180A]; assay: Agonist activity at N-terminal HA epitope-tagged human P2Y2 receptor R180A mutant expressed in human 1321N1 cells assessed as increase in intracellular calcium level relative to carbachol; format: functional, cell-based; summary of the method: as §2
[19] = test system: P2Y purinoceptor 2 (Homo sapiens), P41231 [R177A]; assay: Agonist activity at N-terminal HA epitope-tagged human P2Y2 receptor R177A mutant expressed in human 1321N1 cells assessed as increase in intracellular calcium level relative to carbachol; format: functional, cell-based; summary of the method: as §2
[20] = test system: P2Y purinoceptor 2 (Homo sapiens), P41231 [Y114A]; assay: Agonist activity at N-terminal HA epitope-tagged human P2Y2 receptor Y114A mutant expressed in human 1321N1 cells assessed as increase in intracellular calcium level relative to carbachol; format: functional, cell-based; summary of the method: as §2
[21] = test system: P2Y purinoceptor 2 (Homo sapiens), P41231 [R194H]; assay: Agonist activity at N-terminal HA epitope-tagged human P2Y2 receptor R194H mutant expressed in human 1321N1 cells assessed as increase in intracellular calcium level relative to carbachol; format: functional, cell-based; summary of the method: as §2
Sequence of P2Y purinoceptor 2 (Homo sapiens), P41231 [R194H] (P41231 whole entry R194H): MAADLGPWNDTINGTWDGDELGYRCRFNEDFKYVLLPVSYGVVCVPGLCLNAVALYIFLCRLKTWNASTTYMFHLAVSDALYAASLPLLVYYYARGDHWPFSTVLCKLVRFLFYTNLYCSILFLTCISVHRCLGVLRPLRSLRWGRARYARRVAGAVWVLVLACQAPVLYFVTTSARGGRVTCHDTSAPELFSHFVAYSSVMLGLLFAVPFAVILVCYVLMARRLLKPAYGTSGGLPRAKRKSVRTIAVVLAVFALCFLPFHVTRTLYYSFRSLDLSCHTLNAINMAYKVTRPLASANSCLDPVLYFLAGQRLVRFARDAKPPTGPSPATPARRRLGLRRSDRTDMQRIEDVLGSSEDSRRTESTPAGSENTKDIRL

T1 sequence (P41231 whole entry): as the sequence (P41231 whole entry R194H) above, with H194R counted along it
Sequence of P2Y purinoceptor 2 (Homo sapiens), P41231 [Y114A] (P41231 whole entry Y114A): as the sequence (P41231 whole entry R194H) above, with Y114A, H194R counted along it
Sequence of P2Y purinoceptor 2 (Homo sapiens, UniProt P41231, Y114A) (P41231 whole entry Y114A): as the sequence (P41231 whole entry R194H) above, with Y114A, H194R counted along it
Sequence of P2Y purinoceptor 2 (Homo sapiens), P41231 [R177A] (P41231 whole entry R177A): as the sequence (P41231 whole entry R194H) above, with R177A, H194R counted along it
Sequence of P2Y purinoceptor 2 (Homo sapiens), P41231 [R272A] (P41231 whole entry R272A): as the sequence (P41231 whole entry R194H) above, with H194R, R272A counted along it
Sequence of P2Y purinoceptor 2 (Homo sapiens), P41231 [S296A] (P41231 whole entry S296A): as the sequence (P41231 whole entry R194H) above, with H194R, S296A counted along it
Sequence of P2Y purinoceptor 2 (Homo sapiens), P41231 [Y118A] (P41231 whole entry Y118A): as the sequence (P41231 whole entry R194H) above, with Y118A, H194R counted along it
Sequence of P2Y purinoceptor 2 (Homo sapiens, UniProt P41231, Y118A) (P41231 whole entry Y118A): as the sequence (P41231 whole entry R194H) above, with Y118A, H194R counted along it
Sequence of P2Y purinoceptor 2 (Homo sapiens), P41231 [R177A,R180A] (P41231 whole entry R177A/R180A): as the sequence (P41231 whole entry R194H) above, with R177A, R180A, H194R counted along it
Sequence of P2Y purinoceptor 2 (Homo sapiens, UniProt P41231, R177A/R180A) (P41231 whole entry R177A/R180A): as the sequence (P41231 whole entry R194H) above, with R177A, R180A, H194R counted along it
Sequence of P2Y purinoceptor 2 (Homo sapiens), P41231 [C278S] (P41231 whole entry C278S): as the sequence (P41231 whole entry R194H) above, with H194R, C278S counted along it
Sequence of P2Y purinoceptor 2 (Homo sapiens, UniProt P41231, C278S) (P41231 whole entry C278S): as the sequence (P41231 whole entry R194H) above, with H194R, C278S counted along it
Sequence of P2Y purinoceptor 2 (Homo sapiens), P41231 [R180A] (P41231 whole entry R180A): as the sequence (P41231 whole entry R194H) above, with R180A, H194R counted along it
Sequence of P2Y purinoceptor 2 (Homo sapiens), P41231 [UNDEFINED MUTATION] (P41231 whole entry, looked up, stated change not applied): as the sequence (P41231 whole entry R194H) above, with H194R counted along it
Sequence of P2Y purinoceptor 2 (Homo sapiens, UniProt P41231, Y198A) (P41231 whole entry Y198A): as the sequence (P41231 whole entry R194H) above, with H194R, Y198A counted along it
Sequence of P2Y purinoceptor 2 (Homo sapiens), P41231 [Y198A] (P41231 whole entry Y198A): as the sequence (P41231 whole entry R194H) above, with H194R, Y198A counted along it

IC50 (P2Y purinoceptor 2 [1]): 3.44 µM | IC50 (P2Y purinoceptor 2 [2]): 22.4 µM | Ratio IC50 [3]: 0.2 | IC50 (P2Y purinoceptor 2 [4]): 24.6 µM | IC50 (P2Y purinoceptor 2 [5]): 21.1 µM | IC50 (P2Y purinoceptor 2 [6]): 21.9 µM | IC50 (P2Y purinoceptor 2 [7]): 21.7 µM | IC50 (P2Y purinoceptor 2 [8]): 26.5 µM
SMILES: COc1ccc(Nc2cc(S(=O)(=O)O)c(N)c3c2C(=O)c2ccccc2C3=O)cc1

Activity (P2Y purinoceptor 2 [9]): Active
SMILES: C[N+](C)(C)CCOC(N)=O

Efficacy [10]: 25% | Efficacy [11]: 5% | Efficacy [12]: 127% | Efficacy [13]: inactive | Efficacy [14]: 101% | Efficacy (P2Y purinoceptor 2 [15]): 60% | Efficacy [16]: inactive | Efficacy (P2Y purinoceptor 2 [17]): 98% | Efficacy [18]: 72% | Efficacy [19]: 102% | Efficacy [20]: 142% | Efficacy [21]: 85%
SMILES: O=c1ccn([C@@H]2O[C@H](COP(=O)(O)OP(=O)(O)OP(=O)(O)OP(=O)(O)OC[C@H]3O[C@@H](n4ccc(=O)[nH]c4=O)[C@H](O)[C@@H]3O)[C@@H](O)[C@H]2O)c(=O)[nH]1
